Seven compounds from ChEMBL document CHEMBL3352149, “Promiscuity and selectivity in covalent enzyme inhibition: a systematic study of electrophilic fragments” (J Med Chem, 2014) can be followed below.

Assay [1] concerns Escherichia coli. Briefly: Inhibition of Escherichia coli MetAP at 25 uM after 20 mins by HPLC analysis. The method, boiled down: (§1)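 Endpoint assay. Enzyme (50 nM) was preincubated with 25 μM compound for 20 min at 37 °C in 50 mM Tris pH 7.5, 100 mM NaCl, 100 μM CoCl2, 0.075% BSA. MGMM substrate (400 μM) was then added for 15 min (human MetAP-1) or 20 min (E. coli MetAP). Reactions were stopped with TFA. GMM product was quantified by RP-HPLC, UV 214 nm. Triplicate.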

Assay [2] concerns the target Methionine aminopeptidase 1 (Homo sapiens) (UniProt P53582). Briefly: Inhibition of human MetAP at 25 uM after 20 mins by HPLC analysis. The method, boiled down:
as §1

Assay [3] has as its system Escherichia coli. Kind of assay: Inhibition of wild-type Escherichia coli MurA compound preincubated for 10 mins before substrate addition at 25 uM measured after 15 mins by LC-MS method.
Assay [4] concerns Escherichia coli. Briefly: Inhibition of wild-type Escherichia coli MurB compound preincubated for 10 mins before substrate addition at 25 uM measured after 15 mins by LC-MS method. The method, boiled down:
(§2)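 E. coli wild-type enzyme (4 nM) was preincubated with 25 μM compound for 10 min at 37 °C. Enzymatically generated nucleotide-sugar substrate (~200 μM) plus ATP (~200 μM), or NADPH 200 μM for MurB, was added for 10 min. Reactions were started with amino-acid cosubstrate (MurC–F) or EP-UNAG (MurB), run 15 min at 37 °C, and quenched with formic acid. Product was measured by negative-ESI LC-MS EIC peak area. MgCl2: MurC 10, MurD/E 2, MurF 5 mM; MurB had 5 mM KCl. All in 50 mM NH4HCO3, 0.07% BSA, 1% DMSO; triplicate.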

The subject of assay [5] is Escherichia coli. Kind of assay: Inhibition of wild-type Escherichia coli MurC compound preincubated for 10 mins before substrate addition at 25 uM measured after 15 mins by LC-MS method. The method, boiled down: as §2
The subject of assay [6] is Escherichia coli. Kind of assay: Inhibition of wild-type Escherichia coli MurD compound preincubated for 10 mins before substrate addition at 25 uM measured after 15 mins by LC-MS method. The method, boiled down: as §2
The subject of assay [7] is Escherichia coli. Kind of assay: Inhibition of wild-type Escherichia coli MurE compound preincubated for 10 mins before substrate addition at 25 uM measured after 15 mins by LC-MS method. The method, boiled down:
as §2

Assay [8] relates to Escherichia coli. Kind of assay: Inhibition of wild-type Escherichia coli MurF compound preincubated for 10 mins before substrate addition at 25 uM measured after 15 mins by LC-MS method. The method, boiled down:
as §2

Assay [9] can be described thus: GSH reactivity of the compound assessed as adducts formation by RP-HPLC analysis. The method, boiled down: (§3)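 Fresh aqueous glutathione (10 mM solution) was added to 50 mM Tris-maleate buffer, pH 7.5. The reaction was started with compound from 10 mM DMSO stock (final 250 μM). Mixtures were followed by reversed-phase HPLC on an ODS column with a gradient to 100% B; rate constants are given in l·mol⁻¹·s⁻¹.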

A short description of assay [10]: GSH reactivity of the compound assessed as half life by RP-HPLC analysis.
Assay [11] concerns the target Genome polyprotein (dengue virus type 2) (UniProt P12823). Kind of assay: Inhibition of Dengue virus serotype 2 NS2B-NS3 protease at 50 uM.
Assay [12] concerns the target Genome polyprotein (West Nile virus) (UniProt P06935). Kind of assay: Inhibition of West Nile virus NS2B-NS3 protease at 50 uM.
Assay [13] concerns the target Prothrombin (Bos taurus) (UniProt P00735). Briefly: Inhibition of Bovine thrombin using Boc-Val-Pro-Arg-AMC as substrate compound preincubated at 25 uM for 15 mins by fluorescence assay. The method, boiled down: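 Bovine thrombin (final 10 nM) was preincubated 15 min with 25 μM compound in 50 mM Tris-HCl pH 7.5, 150 mM NaCl, 0.05% Tween 20. The reaction was started with Boc-Val-Pro-Arg-AMC (50 μM final). Fluorescence (ex 355/em 460 nm) was monitored continuously for 10 min; activity taken as slope (RFU/s). Triplicate.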

Assay [14] deals with HeLa. Briefly: Cytotoxicity against human HeLa cells assessed as reduction in cell viability after 24 hrs by CellTiter-Blue assay. Format: cell-based. The method, boiled down:
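HeLa cells seeded in triplicate at 5×10^3 cells/well and grown 24 h at 37 °C/5% CO2. Compounds at varying concentrations were added as a 2x stock in phenol-red-free DMEM with FBS, penicillin/streptomycin, sodium pyruvate and L-glutamine, then left 24 h. Medium was replaced with CellTiter-Blue medium for 3 h. A570/A610 was read after background subtraction, as % of untreated controls; EC50 derived.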
Background: Resazurin is reduced to fluorescent resorufin, in cell work by metabolically active cells.

Assay [15] is described as follows: GSH reactivity of the compound assessed as adducts formation meaured over 3 hrs by RP-HPLC analysis. The method, boiled down:
as §3

Chain of Genome polyprotein (West Nile virus) (P06935 whole entry): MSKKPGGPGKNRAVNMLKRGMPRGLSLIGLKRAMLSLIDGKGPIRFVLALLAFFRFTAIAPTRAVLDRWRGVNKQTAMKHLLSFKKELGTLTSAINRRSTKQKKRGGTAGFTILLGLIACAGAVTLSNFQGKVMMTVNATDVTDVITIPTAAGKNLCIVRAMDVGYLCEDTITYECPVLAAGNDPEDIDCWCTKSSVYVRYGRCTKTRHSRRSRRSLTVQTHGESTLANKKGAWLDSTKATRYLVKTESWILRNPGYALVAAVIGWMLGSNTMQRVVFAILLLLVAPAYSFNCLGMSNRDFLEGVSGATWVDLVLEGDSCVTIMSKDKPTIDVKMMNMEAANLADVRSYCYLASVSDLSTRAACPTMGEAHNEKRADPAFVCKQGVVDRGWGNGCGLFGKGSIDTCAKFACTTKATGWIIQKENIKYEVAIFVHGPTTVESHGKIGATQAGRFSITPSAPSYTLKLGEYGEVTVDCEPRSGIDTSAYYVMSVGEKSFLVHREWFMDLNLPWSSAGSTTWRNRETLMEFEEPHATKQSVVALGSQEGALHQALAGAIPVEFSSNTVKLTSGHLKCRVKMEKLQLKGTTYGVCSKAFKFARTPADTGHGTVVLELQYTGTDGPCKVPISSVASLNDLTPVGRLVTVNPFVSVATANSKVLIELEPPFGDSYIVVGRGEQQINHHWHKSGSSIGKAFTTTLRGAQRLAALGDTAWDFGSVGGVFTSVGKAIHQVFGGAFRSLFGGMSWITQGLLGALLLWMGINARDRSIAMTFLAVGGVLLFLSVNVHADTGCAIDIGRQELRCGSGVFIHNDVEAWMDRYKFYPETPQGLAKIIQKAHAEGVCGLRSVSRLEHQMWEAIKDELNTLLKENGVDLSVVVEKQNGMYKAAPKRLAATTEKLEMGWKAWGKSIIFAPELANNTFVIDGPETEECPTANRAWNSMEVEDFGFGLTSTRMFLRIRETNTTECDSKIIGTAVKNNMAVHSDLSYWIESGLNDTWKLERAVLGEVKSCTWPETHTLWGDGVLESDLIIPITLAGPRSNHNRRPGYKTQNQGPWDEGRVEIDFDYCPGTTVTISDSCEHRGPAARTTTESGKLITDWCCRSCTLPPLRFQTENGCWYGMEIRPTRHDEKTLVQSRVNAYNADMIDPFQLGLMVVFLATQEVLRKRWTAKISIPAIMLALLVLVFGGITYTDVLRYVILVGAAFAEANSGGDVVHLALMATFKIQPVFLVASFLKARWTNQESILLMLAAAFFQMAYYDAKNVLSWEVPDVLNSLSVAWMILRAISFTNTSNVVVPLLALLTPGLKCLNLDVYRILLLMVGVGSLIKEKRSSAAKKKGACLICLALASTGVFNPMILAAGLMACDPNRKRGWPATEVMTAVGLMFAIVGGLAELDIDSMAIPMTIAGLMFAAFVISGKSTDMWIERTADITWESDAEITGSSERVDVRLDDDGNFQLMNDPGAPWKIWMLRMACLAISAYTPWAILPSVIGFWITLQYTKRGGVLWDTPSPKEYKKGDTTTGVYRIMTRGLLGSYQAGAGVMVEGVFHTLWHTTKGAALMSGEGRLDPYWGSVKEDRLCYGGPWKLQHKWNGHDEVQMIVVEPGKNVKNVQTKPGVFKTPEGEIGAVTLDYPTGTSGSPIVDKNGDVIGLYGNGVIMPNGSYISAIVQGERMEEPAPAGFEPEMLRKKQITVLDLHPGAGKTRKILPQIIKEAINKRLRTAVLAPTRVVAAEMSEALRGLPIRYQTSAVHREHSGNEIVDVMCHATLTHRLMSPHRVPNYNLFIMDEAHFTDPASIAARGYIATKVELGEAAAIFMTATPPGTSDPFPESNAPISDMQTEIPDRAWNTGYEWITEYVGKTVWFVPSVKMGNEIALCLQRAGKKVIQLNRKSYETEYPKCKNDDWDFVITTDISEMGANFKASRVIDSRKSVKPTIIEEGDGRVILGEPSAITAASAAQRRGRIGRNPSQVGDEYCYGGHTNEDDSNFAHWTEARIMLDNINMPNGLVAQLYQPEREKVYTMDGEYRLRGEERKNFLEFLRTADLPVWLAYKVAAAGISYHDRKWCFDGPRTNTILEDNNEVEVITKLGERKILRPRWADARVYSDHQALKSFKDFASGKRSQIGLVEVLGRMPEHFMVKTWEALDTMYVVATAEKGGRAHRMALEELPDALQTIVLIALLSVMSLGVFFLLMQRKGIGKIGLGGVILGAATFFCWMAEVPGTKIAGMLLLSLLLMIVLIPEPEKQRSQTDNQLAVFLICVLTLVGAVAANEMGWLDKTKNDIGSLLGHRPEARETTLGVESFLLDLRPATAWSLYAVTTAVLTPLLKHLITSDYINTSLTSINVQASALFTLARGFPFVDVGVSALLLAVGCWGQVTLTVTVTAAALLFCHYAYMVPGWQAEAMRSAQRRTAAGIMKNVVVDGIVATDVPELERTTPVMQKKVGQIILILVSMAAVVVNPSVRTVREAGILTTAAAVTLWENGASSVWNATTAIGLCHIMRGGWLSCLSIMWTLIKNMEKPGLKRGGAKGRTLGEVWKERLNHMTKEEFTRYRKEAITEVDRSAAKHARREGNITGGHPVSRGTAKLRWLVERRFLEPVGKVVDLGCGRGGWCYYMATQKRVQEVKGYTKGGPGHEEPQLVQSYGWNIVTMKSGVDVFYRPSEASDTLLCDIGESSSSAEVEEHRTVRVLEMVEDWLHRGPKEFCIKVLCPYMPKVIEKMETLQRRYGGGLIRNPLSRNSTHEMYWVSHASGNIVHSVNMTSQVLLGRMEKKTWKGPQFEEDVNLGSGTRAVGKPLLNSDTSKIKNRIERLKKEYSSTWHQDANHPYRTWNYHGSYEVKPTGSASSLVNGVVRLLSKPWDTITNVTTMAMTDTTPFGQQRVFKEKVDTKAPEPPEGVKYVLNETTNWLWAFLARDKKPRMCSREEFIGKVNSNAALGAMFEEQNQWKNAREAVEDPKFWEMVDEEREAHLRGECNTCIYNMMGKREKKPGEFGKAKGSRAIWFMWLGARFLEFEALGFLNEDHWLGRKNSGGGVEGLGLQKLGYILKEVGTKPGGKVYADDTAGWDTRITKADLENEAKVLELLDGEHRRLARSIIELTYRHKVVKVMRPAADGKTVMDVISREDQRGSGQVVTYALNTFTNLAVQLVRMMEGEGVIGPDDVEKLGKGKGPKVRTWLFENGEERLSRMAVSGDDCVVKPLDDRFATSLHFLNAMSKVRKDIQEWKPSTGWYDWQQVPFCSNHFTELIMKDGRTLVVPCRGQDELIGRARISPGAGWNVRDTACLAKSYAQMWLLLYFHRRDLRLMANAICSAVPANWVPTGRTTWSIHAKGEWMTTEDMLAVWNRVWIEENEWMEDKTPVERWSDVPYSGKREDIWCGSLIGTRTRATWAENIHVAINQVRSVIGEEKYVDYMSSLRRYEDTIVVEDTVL

What is called inhibition is how much of the control response was suppressed. A high value points to strong suppression. Regarding `Cc1ccc(NC(=O)C2CC(Br)=NO2)cc1` (configuration not stated), the inhibition in [1] was 19%; in [2], < 15%; in assay [3] it was < 15%; in [4], < 15%; in [5] it was < 15%; in assay [6], < 15%. Also, the inhibition is < 15% in assay [7]; < 15% in assay [8]; < 15% in assay [11]; 22% in assay [12]; < 15% in assay [13]. Further, the Activity in [9] was < 0.1 L/mol/s. Also, the T1/2 in assay [10] is > 200 h.

For orientation: EC50 means the concentration that produces a half-maximal response. For the compound `C=CC(=O)NCCCC`, the inhibition in assay [1] was < 15%; in assay [2] it was 20%; in assay [3] it was < 15%; in assay [4], < 15%; in assay [5], < 15%; in [6] it was < 15%. The inhibition in assay [7], in assay [8], in assay [11], in assay [12] and in [13] was < 15% each time. Further, the figures for the Activity in assay [9] and in assay [15] were < 0.1 L/mol/s and < 5%, respectively. In assay [14], the half-maximal effective concentration (EC50) is > 100 µM.

In the case of `C=CC(=O)NCc1ccccc1`, the inhibition in [1], in assay [2], in assay [3], in [4], in assay [5] and in assay [6] was < 15% each time. Moreover, the inhibition in assay [7], in [8], in assay [11], in assay [12] and in assay [13] was < 15% in each case. Besides, the values for the Activity in assay [9] and in [15] were < 0.1 L/mol/s and < 5%, respectively.

For the compound `C=CC(=O)NC1CCCC1`, the inhibition was < 15% in assay [1]; 17% in assay [2]; < 15% in [3]; < 15% in assay [4]; < 15% in assay [5]; < 15% in assay [6]. Besides, the inhibition in assay [7], in assay [8], in assay [11], in assay [12] and in assay [13] was < 15% in each case. Moreover, the Activity was < 0.1 L/mol/s in assay [9] and < 5% in assay [15].

Take `C=CC(=O)Nc1ccc(OC)cc1`: the inhibition in assay [1], in [2], in assay [3], in [4], in assay [5] and in assay [6] was < 15% throughout. Further, the inhibition in [7], in [8], in assay [11], in assay [12] and in assay [13] was < 15% each time. The results for the Activity in [9] and in assay [15] were < 0.1 L/mol/s and < 5%, respectively.

For `C=CC(=O)NCCc1ccccc1`, the inhibition in assay [1], in assay [2], in assay [3], in [4], in assay [5] and in assay [6] was < 15% each time. The inhibition in assay [7], in [8], in assay [11], in assay [12] and in assay [13] was < 15% throughout. The Activity was < 0.1 L/mol/s in assay [9] and < 5% in [15].

With `C=CC(=O)NC(CCCC)C(=O)OC` (configuration not stated), the inhibition in assay [1], in assay [2], in assay [3], in [4], in assay [5] and in [6] was < 15% in each case. For the same compound, the inhibition in assay [7], in [8], in assay [11], in assay [12] and in assay [13] was < 15% throughout. Also, the Activity is < 0.1 L/mol/s in assay [9] and < 5% in [15].
